Assay results as given in ChEMBL document CHEMBL1764987, “The identification of the 2-phenylphthalazin-1(2H)-one scaffold as a new decorable core skeleton for the design of potent and selective human A3 adenosine receptor antagonists” (J Med Chem, 2011).

How the values were obtained:
[1] = biological target: T1, Adenosine receptor A3 (Homo sapiens) (UniProt P0DMS8); assay: Displacement of [125I]AB-MECA from human cloned adenosine A3 receptor expressed in CHO cells at 1 uM; format: cell-based
T1 sequence (whole entry): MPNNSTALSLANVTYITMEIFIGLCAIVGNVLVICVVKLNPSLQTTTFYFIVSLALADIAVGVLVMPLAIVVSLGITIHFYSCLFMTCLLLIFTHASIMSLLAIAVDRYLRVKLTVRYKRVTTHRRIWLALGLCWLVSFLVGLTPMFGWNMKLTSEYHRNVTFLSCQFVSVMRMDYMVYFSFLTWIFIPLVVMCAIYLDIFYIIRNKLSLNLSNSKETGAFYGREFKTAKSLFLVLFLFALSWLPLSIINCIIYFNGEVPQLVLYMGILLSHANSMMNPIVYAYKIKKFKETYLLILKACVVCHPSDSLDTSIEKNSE
Method in brief: (§1)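 Membranes from CHO cells stably expressing hA3 AR, labelled with [125I]AB-MECA (Kd 1.4 nM). IC50 from nonlinear regression using five displacer concentrations, each in triplicate. Ki calculated by Cheng-Prusoff, mean ± SEM of four assays. Single-point data are percent inhibition of specific binding at 1 μM.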

[2] = biological target: T2, Adenosine receptor A1 (Homo sapiens) (UniProt P30542); assay: Displacement of [3H]DPCPX from human cloned adenosine A1 receptor expressed in CHO cells at 10 uM; format: cell-based
T2 sequence (whole entry): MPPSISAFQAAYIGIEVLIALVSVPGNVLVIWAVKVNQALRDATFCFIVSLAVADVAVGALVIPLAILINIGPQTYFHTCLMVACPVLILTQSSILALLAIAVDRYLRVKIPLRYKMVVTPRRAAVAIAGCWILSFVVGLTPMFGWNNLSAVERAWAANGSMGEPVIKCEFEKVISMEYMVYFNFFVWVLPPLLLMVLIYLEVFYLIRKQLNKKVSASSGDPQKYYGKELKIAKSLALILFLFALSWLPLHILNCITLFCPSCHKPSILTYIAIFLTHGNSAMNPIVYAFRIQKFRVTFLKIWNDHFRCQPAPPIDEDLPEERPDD
Method in brief: (§2)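 Radioligand displacement in CHO membranes stably expressing hA1 ([3H]DPCPX, Kd 3 nM) or hA2A ([3H]NECA, Kd 30 nM). Percent inhibition of specific binding at 10 μM. Full curves used five concentrations in triplicate, with IC50 converted to Ki by Cheng-Prusoff.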

[3] = biological target: Adenosine receptor A2a (Homo sapiens) (UniProt P29274); assay: Displacement of [3H]NECA from human cloned adenosine A2A receptor expressed in CHO cells at 10 uM; format: cell-based; method in brief: as §2
Sequence of Adenosine receptor A2a (Homo sapiens) (P29274 whole entry): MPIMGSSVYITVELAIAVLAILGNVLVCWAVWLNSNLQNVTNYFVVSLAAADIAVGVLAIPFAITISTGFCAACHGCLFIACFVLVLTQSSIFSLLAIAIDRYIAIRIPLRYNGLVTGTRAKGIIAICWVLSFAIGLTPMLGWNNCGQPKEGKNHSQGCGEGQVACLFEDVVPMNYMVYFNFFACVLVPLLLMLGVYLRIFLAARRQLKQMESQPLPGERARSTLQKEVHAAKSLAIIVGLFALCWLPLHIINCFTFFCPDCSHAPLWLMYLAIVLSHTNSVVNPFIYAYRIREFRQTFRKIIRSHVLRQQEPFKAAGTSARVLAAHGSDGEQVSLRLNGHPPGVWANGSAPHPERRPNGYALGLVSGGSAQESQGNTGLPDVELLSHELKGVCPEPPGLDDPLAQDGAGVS

[4] = biological target: T3, Adenosine receptor A3 (Homo sapiens, UniProt P0DMS8); assay: Displacement of [125I]AB-MECA from human cloned adenosine A3 receptor expressed in CHO cells; format: cell-based; method in brief: as §1
T3 sequence (P0DMS8 whole entry): T1 sequence (whole entry)

[5] = biological target: T4, Adenosine receptor A2b (Homo sapiens) (UniProt P29275); assay: Antagonist activity at human cloned adenosine A2B receptor expressed in CHO cells assessed as inhibition of NECA-induced cAMP accumulation at 1 nM to 10 uM after 15 mins; format: functional, cell-based
T4 sequence (whole entry): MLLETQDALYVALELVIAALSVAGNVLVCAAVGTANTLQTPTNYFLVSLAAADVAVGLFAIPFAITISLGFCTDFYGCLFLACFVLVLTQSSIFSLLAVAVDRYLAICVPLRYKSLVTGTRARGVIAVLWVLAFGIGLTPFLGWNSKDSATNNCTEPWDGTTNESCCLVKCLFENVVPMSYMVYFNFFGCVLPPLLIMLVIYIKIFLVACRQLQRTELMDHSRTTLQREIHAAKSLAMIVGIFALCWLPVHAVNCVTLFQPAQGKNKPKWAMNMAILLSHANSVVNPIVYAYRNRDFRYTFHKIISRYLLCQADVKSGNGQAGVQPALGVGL
Method in brief: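 Stably transfected CHO cells (~60000) plated and grown 48 h. Preincubated 15 min at 37 °C in DMEM containing Ro20-1724 (20 μM) and adenosine deaminase (1 U/mL). Compound (1 nM to 10 μM) added for 15 min at 37 °C, then 100 nM NECA. Reaction stopped with 0.4 N HCl and lysate neutralised with KOH. cAMP measured by competitive binding to beef adrenal binding protein with [3H]cAMP (2 nM) for 150 min at 4 °C, then filtration. Read-out is percent inhibition of NECA-stimulated cAMP.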

[6] = biological target: T3, Adenosine receptor A3; assay: Antagonist activity at human cloned adenosine A3 receptor expressed in CHO cells assessed as inhibition of […] after 15 mins; format: functional, cell-based
Method in brief: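 CHO cells stably expressing hA3 plated and grown 48 h. Preincubated 15 min at 37 °C with Ro20-1724 (20 μM) and adenosine deaminase (1 U/mL). Compound (1 nM to 10 μM) given for 15 min at 37 °C, then 100 nM NECA. Reversal of NECA-induced cAMP inhibition measured by [3H]cAMP competitive protein binding assay. IC50 from sigmoid nonlinear regression, means ± SEM of three experiments.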

[7] = Displacement of [3H]CGS21680 from adenosine A2A receptor in bovine brain membranes; format: cell membranes, Bos taurus
[8] = biological target: Adenosine receptors; A1 & A3 (Homo sapiens) (UniProt P30542+P0DMS8); assay: Selectivity ratio of Ki for human cloned adenosine A1 receptor to Ki for human cloned adenosine A3 receptor
Method in brief: (§3)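 Ki values from radioligand displacement at hA1 ([3H]DPCPX, Kd 3 nM), hA2A ([3H]NECA, Kd 30 nM) and hA3 ([125I]AB-MECA, Kd 1.4 nM) in CHO membranes. Five displacer concentrations in triplicate, Cheng-Prusoff conversion, means of four assays. Ratio taken as A1 or A2A Ki over A3 Ki.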

[9] = organism: Homo sapiens; assay: Selectivity ratio of Ki for human cloned adenosine A2A receptor to Ki for human cloned adenosine A3 receptor; method in brief: as §3

Row | Compound | inhibition [1] [%] | inhibition [2] [%] | inhibition [3] [%] | Ki [4] [µM] | inhibition [5] [%] | IC50 [6] [µM] | Ki [7] [µM] | Ratio Ki [8] | Ratio Ki [9]
1 | CC(=O)Nc1nn(-c2ccccc2)c(=O)c2ccccc12 | 0 | 52 | 14 | – | – | – | – | – | –
2 | O=C(Cc1ccccc1)Nc1nn(-c2ccccc2)c(=O)c2ccccc12 | 28 | 23 | 4 | – | – | – | – | – | –
3 | COc1ccc(NC(=O)Nc2nn(-c3ccccc3)c(=O)c3ccccc23)c(OC)c1 | 33 | 29 | 33 | – | – | – | – | – | –
4 | O=C(Nc1ccc(Cl)cc1)Nc1nn(-c2ccccc2)c(=O)c2ccccc12 | 13 | 10 | 9 | – | – | – | – | – | –
5 | COc1ccc(C(=O)Nc2nn(-c3ccccc3)c(=O)c3ccccc23)cc1 | 10 | 0 | 17 | – | – | – | – | – | –
6 | Cc1ccc(NC(=O)Nc2nn(-c3ccccc3)c(=O)c3ccccc23)cc1 | 45 | 29 | 0 | – | – | – | – | – | –
7 | O=C(NCc1ccccc1)Nc1nn(-c2ccccc2)c(=O)c2ccccc12 | – | 20 | 23 | 0.0296 | 34 | 0.00115 | – | – | –
8 | CC(=O)N(C(C)=O)c1nn(-c2ccccc2)c(=O)c2ccccc12 | 0 | 47 | 10 | – | – | – | – | – | –
9 | O=C(Nc1nn(-c2ccccc2)c(=O)c2ccccc12)c1ccccc1 | – | 44 | 35 | 1.1 | – | – | – | – | –
10 | O=C(Nc1ccccc1)Nc1nc2ccccc2n2c(=O)n(-c3ccccc3)nc12 | – | – | – | – | – | – | 2.3 | – | –
11 | COc1ccc(OC)c(NC(=O)Nc2nn(-c3ccccc3)c(=O)c3ccccc23)c1 | – | 0 | 19 | 0.000776 | 0 | 0.00825 | – | 10000 | 10000
12 | O=C(Nc1ccccc1)Nc1nn(-c2ccccc2)c(=O)c2ccccc12 | – | 44 | 42 | 0.178 | – | – | – | – | –
13 | O=C(Nc1nn(-c2ccccc2)c(=O)c2ccccc12)c1ccco1 | 8 | 23 | 41 | – | – | – | – | – | –
14 | O=C(Nc1nn(-c2ccccc2)c(=O)c2ccccc12)c1ccc(Cl)cc1 | 17 | 26 | 17 | – | – | – | – | – | –
15 | O=C(Nc1ccccc1Cl)Nc1nn(-c2ccccc2)c(=O)c2ccccc12 | 49 | 0 | 3 | – | – | – | – | – | –
16 | Nc1nc2ccccc2n2c(=O)n(-c3ccccc3)nc12 | – | – | – | 0.49 | – | – | – | – | –
17 | COc1cccc(NC(=O)Nc2nn(-c3ccccc3)c(=O)c3ccccc23)c1 | – | 45 | 28 | 0.00975 | 57 | 0.018 | – | – | –
18 | COc1ccccc1CNC(=O)Nc1nn(-c2ccccc2)c(=O)c2ccccc12 | – | 28 | 28 | 0.274 | – | – | – | – | –
19 | Nc1nn(-c2ccccc2)c(=O)c2ccccc12 | 8 | 24 | 45 | – | – | – | – | – | –
20 | COc1ccccc1NC(=O)Nc1nn(-c2ccccc2)c(=O)c2ccccc12 | – | 0 | 17 | 0.0089 | 16 | 0.017 | – | – | –
21 | Cc1ccccc1NC(=O)Nc1nn(-c2ccccc2)c(=O)c2ccccc12 | 22 | 20 | 28 | – | – | – | – | – | –
22 | COc1ccc(NC(=O)Nc2nn(-c3ccccc3)c(=O)c3ccccc23)cc1 | – | 4 | 51 | 0.0606 | 0 | 0.028 | – | – | –
